In ChEMBL document CHEMBL2203235, “Optimization of a natural product-based class of γ-secretase modulators” (J Med Chem, 2012):

Assays:
[1] = tested on: CHO-2B7; assay: Modulation of gamma secretase in CHO-2B7 cells assessed as reduction in amyloid beta 40 level at 4 uM after 5 hrs by MSD ELISA; type: cell-based; parameters: scale not given: the % may be the effect or the level left; settings: Cricetulus griseus
[2] = tested on: Liver microsomes; assay: Metabolic stability in human liver microsomes at 1 uM after 60 mins by LC/MS/MS analysis; settings: 1 h
[3] = Modulation of gamma secretase in CHO-2B7 cells assessed as reduction in amyloid beta 42 level after 5 hrs by MSD ELISA; type: cell-based; settings: Cricetulus griseus, CHO-2B7, 5 h
[4] = Metabolic stability in human liver microsomes assessed as compound remaining at 1 uM at 60 mins by LC/MS/MS analysis in absence of NADPH; type: ADME, Microsome; settings: liver microsomes, read-out: Stability
Procedure, shortened: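 Human liver microsomes were run without NADPH as a qualitative read of susceptibility to enzymatic hydrolysis. The read-out was percent parent remaining at 60 min.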

[5] = Metabolic stability in human liver microsomes assessed as compound remaining at 1 uM at 60 mins by LC/MS/MS analysis in presence of NADPH; type: ADME, Microsome; settings: read-out: Stability
[6] = tested on: CHO-2B7; assay: Modulation of gamma secretase in CHO-2B7 cells assessed as reduction in amyloid beta 40 level at 20 uM after 5 hrs by MSD ELISA; type: cell-based; parameters: scale not given: the % may be the effect or the level left; settings: Cricetulus griseus
[7] = Ratio of drug uptake in brain to plasma in CD1 mouse at 3 mg/kg, iv at 6 hrs; type: ADME, organism-based; parameters: dose 3 mg/kg, route intravenous; settings: brain and plasma, read-out: BPR
Procedure, shortened: (§1)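 CD-1 mice dosed by the IV route. Plasma and brain drug concentrations were measured at 6 h post dose, or at 2 h for one analogue. The brain-to-plasma ratio was calculated from these concentrations and used to rank CNS penetration.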

[8] = Modulation of gamma secretase in CHO-2B7 cells assessed as reduction in amyloid beta 40 level after 5 hrs by MSD ELISA; type: cell-based; settings: Cricetulus griseus, CHO-2B7, 5 h
[9] = Plasma concentration in CD1 mouse at 3 mg/kg, iv at 6 hrs; type: ADME, organism-based; parameters: dose 3 mg/kg, route intravenous; procedure, shortened: as §1
[10] = Drug uptake in CD1 mouse brain at 3 mg/kg, iv at 6 hrs; type: ADME, organism-based; parameters: dose 3 mg/kg, route intravenous; settings: read-out: Drug uptake; procedure, shortened: as §1
[11] = Modulation of gamma-secretase assessed as reduction in amyloid beta 40 level by cell based assay
[12] = Modulation of gamma-secretase assessed as increase in amyloid beta 38 level at 800 nM by cell based assay relative to control
[13] = Modulation of gamma-secretase assessed as reduction in amyloid beta 42 level by cell based assay
[14] = Plasma concentration in CD1 mouse at 1 mg/kg, iv at 6 hrs
[15] = Drug uptake in CD1 mouse brain at 1 mg/kg, iv at 6 hrs
[16] = Ratio of drug uptake in brain to plasma in CD1 mouse at 1 mg/kg, iv at 6 hrs; settings: brain and plasma
[17] = tested on: CHO-2B7; assay: Modulation of gamma secretase in CHO-2B7 cells assessed as reduction in amyloid beta 40 level at 4 mM after 5 hrs by MSD ELISA; type: cell-based; parameters: scale not given: the % may be the effect or the level left; settings: Cricetulus griseus
[18] = tested on: CHO-2B7; assay: Modulation of gamma secretase in CHO-2B7 cells assessed as reduction in amyloid beta 42 level at 20 uM after 5 hrs by MSD ELISA; type: cell-based; parameters: scale not given: the % may be the effect or the level left; settings: Cricetulus griseus

In the case of `CCO[C@@H]([C@H]1C[C@@H](C)[C@H]2[C@H](O1)[C@H](O)[C@@]1(C)[C@@H]3CC[C@H]4C(C)(C)[C@@H](OC(=O)NCCN5CCC5)CC[C@@]45C[C@@]35CC[C@]21C)C(C)(C)O`, the Activity [1] is reported as 41%, the Stability [2] is reported as “Stable” and the IC50 [3] is reported as 220 nM.

`C[C@@H]1C[C@H]([C@H](O)C(C)(C)O)O[C@H]2[C@H]1[C@@]1(C)CC[C@@]34C[C@@]35CC[C@H](O[C@H]3CNCCO3)C(C)(C)[C@@H]5CC[C@H]4[C@]1(C)[C@H]2O` gave a remaining at 1 h, 1 µM [4] of 112%, an IC50 [3] of 1600 nM and a remaining at 1 h, 1 µM [5] of 40%.

With `CC(=O)O[C@@H]([C@H]1C[C@@H](C)[C@H]2[C@H](O1)[C@H](O)[C@@]1(C)[C@@H]3CC[C@H]4C(C)(C)[C@@H](O[C@H]5CN([C@H]6CCNC6=O)CCO5)CC[C@@]45C[C@@]35CC[C@]21C)C(C)(C)O` the remaining at 1 h, 1 µM [4] was 3%, the IC50 [3] was 170 nM and the remaining at 1 h, 1 µM [5] was 63%.

With `CC(=O)O[C@@H]([C@H]1C[C@@H](C)[C@H]2[C@H](O1)[C@H](O)[C@@]1(C)[C@@H]3CC[C@H]4C(C)(C)[C@@H](O[C@H]5CN(C6COC6)CCO5)CC[C@@]45C[C@@]35CC[C@]21C)C(C)(C)O` the remaining at 1 h, 1 µM [4] was 1%, the IC50 [3] was 170 nM and the remaining at 1 h, 1 µM [5] was 1%. The Activity [6] was 35%.

In the case of `CCO[C@@H]([C@H]1C[C@@H](C)[C@H]2[C@H](O1)[C@H](O)[C@@]1(C)[C@@H]3CC[C@H]4C(C)(C)[C@@H](O[C@H]5CN(C6COC6)CCO5)CC[C@@]45C[C@@]35CC[C@]21C)C(C)(C)O`, the Kp at 6 h [7] is reported as 0.5, the remaining at 1 h, 1 µM [4] is reported as 94% and the IC50 [8] is reported as 4600 nM. For the same compound, the Stability [2] was “Stable”, the IC50 [3] was 270 nM and the concentration at 6 h [9] was 24 nM. It also gave a concentration at 6 h [10] of 12 nM.

Work on `CC(C)CC[C@H](c1ccc(Cl)cc1)N1CC[C@@H](CC(=O)O)C[C@H]1c1ccc(C(F)(F)F)cc1` yielded an IC50 [11] of 8400 nM, an Activity [12] of 280% and an IC50 [13] of 100 nM.

Work on `CC(=O)O[C@@H]([C@H]1C[C@@H](C)[C@H]2[C@H](O1)[C@H](O)[C@@]1(C)[C@@H]3CC[C@H]4C(C)(C)[C@@H](O[C@@H]5OC[C@@H](O)[C@H](O)[C@H]5O)CC[C@@]45C[C@@]35CC[C@]21C)C(C)(C)O` yielded an IC50 [13] of 60 nM.

In the case of `CC(C)[C@@H](OC(=O)N1CCC1)[C@H]1C[C@@H](C)[C@H]2[C@H](O1)[C@H](O)[C@@]1(C)[C@@H]3CC[C@H]4C(C)(C)[C@@H](OC(=O)N5CCN(C)CC5)CC[C@@]45C[C@@]35CC[C@]21C`, the concentration at 6 h [14] is reported as 450 nM, the IC50 [8] is reported as 8200 nM and the Stability [2] is reported as “Stable”. The IC50 [3] was 170 nM, the concentration at 6 h [15] was 14 nM and the Kp at 6 h [16] was 0.03.

With `CCO[C@@H]([C@H]1C[C@@H](C)[C@H]2[C@H](O1)[C@H](O)[C@@]1(C)[C@@H]3CC[C@H]4C(C)(C)[C@@H](O[C@H]5CN(CC(F)F)CCO5)CC[C@@]45C[C@@]35CC[C@]21C)C(C)(C)O` the Stability [2] was “Stable”, the IC50 [3] was 540 nM and the Activity [17] was 37%.

Compound `CC(=O)OC[C@H]1C[C@@H](C)[C@H]2[C@H](O1)[C@H](O)[C@@]1(C)[C@@H]3CC[C@H]4C(C)(C)[C@@H](O[C@H]5CN(C6COC6)CCO5)CC[C@@]45C[C@@]35CC[C@]21C` has a remaining at 1 h, 1 µM [4] of 0%, an Activity [18] of 0% and an Activity [6] of 0%.

In the case of `CCO[C@@H]([C@H]1C[C@@H](C)[C@H]2[C@H](O1)[C@H](O)[C@@]1(C)[C@@H]3CC[C@H]4C(C)(C)[C@@H](O[C@H]5CN(CC(=O)N6CCC6)CCO5)CC[C@@]45C[C@@]35CC[C@]21C)C(C)(C)O`, the Stability [2] is reported as “Stable”, the IC50 [3] is reported as 250 nM and the Activity [17] is reported as 39%.

`CC(C)C[C@H](C(=O)O)c1cc(-c2ccc(C(F)(F)F)cc2)cc(-c2ccc(C(F)(F)F)cc2)c1` gave an IC50 [11] of 9100 nM, an Activity [12] of 240% and an IC50 [13] of 260 nM.
